Measured values as given in ChEMBL document CHEMBL3580633, “Benzoxaborole antimalarial agents. Part 4. Discovery of potent 6-(2-(alkoxycarbonyl)pyrazinyl-5-oxy)-1,3-dihydro-1-hydroxy-2,1-benzoxaboroles” (J Med Chem, 2015).

Experiments:
[1] = test system: Plasmodium berghei; assay: Antiplasmodial activity against Plasmodium berghei infected in Swiss Webster mouse assessed as mouse survival at 11 mg/kg, po dosed once daily for 4 consecutive days beginning 1 hr after initial infection and measured on day 7 post infection by Giemsa staining method; assay type: functional
Procedure, shortened: (§1)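 Female Swiss Webster mice (about 20 g) infected ip with 6 × 10^6 P. berghei-infected erythrocytes. Oral gavage once daily for 4 days, starting 1 h after infection. Vehicle PEG300/propylene glycol/water (55/25/20 by weight). Giemsa-smear parasitemia counted daily from day 4. Mice euthanised above 50% parasitemia. Survival followed to day 21, 5 mice per dose, chloroquine 30 mg/kg as reference.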

[2] = test system: Plasmodium berghei; assay: Antiplasmodial activity against Plasmodium berghei infected in Swiss Webster mouse assessed as mouse survival at 33 mg/kg, po dosed once daily for 4 consecutive days beginning 1 hr after initial infection and measured on day 6 post infection by Giemsa staining method; assay type: functional
Procedure, shortened: (§2)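 Female Swiss Webster mice (about 20 g) were infected ip with 6 × 10^6 P. berghei-infected erythrocytes from a donor mouse. They were dosed by oral gavage once daily for 4 days, starting 1 h post-infection, in PEG 300/propylene glycol/water (55/25/20 by weight). Parasitemia was read daily on Giemsa smears from day 4, and mice were euthanized above 50% parasitemia. Percent survival was tracked to 21 days.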

[3] = test system: Plasmodium berghei; assay: Antiplasmodial activity against Plasmodium berghei infected in Swiss Webster mouse assessed as mouse survival at 11 mg/kg, po dosed once daily for 4 consecutive days beginning 1 hr after initial infection and measured on day 11 post infection by Giemsa staining method; assay type: functional; procedure, shortened: as §1
[4] = test system: Plasmodium berghei; assay: Antiplasmodial activity against Plasmodium berghei infected in Swiss Webster mouse assessed as mouse survival at 33 mg/kg, po dosed once daily for 4 consecutive days beginning 1 hr after initial infection and measured on day 11 post infection by Giemsa staining method; assay type: functional; procedure, shortened: as §2
[5] = test system: Plasmodium berghei; assay: Antiplasmodial activity against Plasmodium berghei infected in Swiss Webster mouse assessed as mouse survival at 100 mg/kg, po dosed once daily for 4 consecutive days beginning 1 hr after initial infection and measured on day 10 post infection by Giemsa staining method; assay type: functional; procedure, shortened: as §1
[6] = test system: Plasmodium berghei; assay: Antiplasmodial activity against Plasmodium berghei infected in Swiss Webster mouse assessed as mouse survival at 11 mg/kg, po dosed once daily for 4 consecutive days beginning 1 hr after initial infection and measured on day 8 post infection by Giemsa staining method; assay type: functional; procedure, shortened: as §1
[7] = test system: Plasmodium berghei; assay: Antiplasmodial activity against Plasmodium berghei infected in Swiss Webster mouse assessed as mouse survival at 100 mg/kg, po dosed once daily for 4 consecutive days beginning 1 hr after initial infection and measured on day 5 post infection by Giemsa staining method; assay type: functional; procedure, shortened: as §1
[8] = test system: Plasmodium berghei; assay: Antiplasmodial activity against Plasmodium berghei infected in Swiss Webster mouse assessed as mouse survival at 100 mg/kg, po dosed once daily for 4 consecutive days beginning 1 hr after initial infection and measured on day 6 post infection by Giemsa staining method; assay type: functional; procedure, shortened: as §1
[9] = test system: Plasmodium berghei; assay: Antiplasmodial activity against Plasmodium berghei infected in Swiss Webster mouse assessed as mouse survival at 11 mg/kg, po dosed once daily for 4 consecutive days beginning 1 hr after initial infection and measured on day 5 post infection by Giemsa staining method; assay type: functional; procedure, shortened: as §1
[10] = test system: Plasmodium berghei; assay: Antiplasmodial activity against Plasmodium berghei infected in Swiss Webster mouse assessed as mouse survival at 100 mg/kg, po dosed once daily for 4 consecutive days beginning 1 hr after initial infection and measured on day 12 post infection by Giemsa staining method; assay type: functional; procedure, shortened: as §1
[11] = test system: Plasmodium berghei; assay: Antiplasmodial activity against Plasmodium berghei infected in Swiss Webster mouse assessed as mouse survival at 33 mg/kg, po dosed once daily for 4 consecutive days beginning 1 hr after initial infection and measured on day 5 post infection by Giemsa staining method; assay type: functional; procedure, shortened: as §2
[12] = test system: Plasmodium berghei; assay: Antiplasmodial activity against Plasmodium berghei infected in Swiss Webster mouse assessed as mouse survival at 33 mg/kg, po dosed once daily for 4 consecutive days beginning 1 hr after initial infection and measured on day 7 post infection by Giemsa staining method; assay type: functional; procedure, shortened: as §2
[13] = test system: Plasmodium berghei; assay: Antiplasmodial activity against Plasmodium berghei infected in Swiss Webster mouse assessed as mouse survival at 33 mg/kg, po dosed once daily for 4 consecutive days beginning 1 hr after initial infection and measured on day 8 post infection by Giemsa staining method; assay type: functional; procedure, shortened: as §2
[14] = test system: Plasmodium berghei; assay: Antiplasmodial activity against Plasmodium berghei infected in Swiss Webster mouse assessed as mouse survival at 3 mg/kg, po dosed once daily for 4 consecutive days beginning 1 hr after initial infection and measured on day 4 post infection by Giemsa staining method; assay type: functional; procedure, shortened: as §1
[15] = test system: Jurkat; assay: Cytotoxicity against human Jurkat cells incubated for 72 hrs by MTT assay; assay type: cell-based
[16] = test system: Plasmodium berghei; assay: Antiplasmodial activity against Plasmodium berghei infected in Swiss Webster mouse assessed as mouse survival at 100 mg/kg, po dosed once daily for 4 consecutive days beginning 1 hr after initial infection and measured on day 4 post infection by Giemsa staining method; assay type: functional; procedure, shortened: as §1
[17] = Clearance in CD1 mouse at 5 mg/kg, iv by HPLC coupled to tandem mass spectrometry; assay type: ADME, organism-based; details: in vivo
Procedure, shortened: (§3)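 Adult female CD-1 mice received 5 mg/kg by both the iv and the oral-gavage route. Two vehicles were used: PEG 400/dimethylacetamide/water (45/10/45, pH 5.8), or PEG 300/propylene glycol/water (55/25/20, pH 5.9). Blood samples were collected and drug was quantified by HPLC-tandem MS.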

[18] = AUC (0 to infinity) in CD1 mouse at 5 mg/kg, iv by HPLC coupled to tandem mass spectrometry; assay type: ADME, organism-based; parameters: dose 5 mg/kg, route intravenous, time infinity; details: in vivo; procedure, shortened: as §3
[19] = Terminal half life in CD1 mouse at 5 mg/kg, po by HPLC coupled to tandem mass spectrometry; assay type: ADME, organism-based; details: in vivo, read-out: beta t1/2 (converted)
Procedure, shortened: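 Adult female CD-1 mice were given oral gavage at 5 mg/kg in a formulated solution, either PEG 400/dimethylacetamide/water (45/10/45, pH 5.8) or PEG 300/propylene glycol/water (55/25/20, pH 5.9). Blood samples were analysed for drug by HPLC-tandem MS, and the terminal half-life was derived.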

[20] = Cmax in CD1 mouse at 5 mg/kg, po by HPLC coupled to tandem mass spectrometry; assay type: ADME, organism-based; parameters: dose 5 mg/kg, route oral; details: in vivo; procedure, shortened: as §3
[21] = Tmax in CD1 mouse at 5 mg/kg, po by HPLC coupled to tandem mass spectrometry; assay type: ADME, organism-based; details: in vivo; procedure, shortened: as §3
[22] = Stability in mouse liver microsomes assessed as compound remaining at 1 uM incubated for 1 hr in presence of NADPH by LC/MS/MS method; assay type: ADME
Procedure, shortened: (§4)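 Compound at 1 μM final (from a 1 mg/mL DMSO stock) was incubated with mouse or human liver microsomes (0.5 mg/mL protein) in 100 mM potassium phosphate, pH 7.4, at 37 °C with shaking, with or without 1 mM NADPH. Samples were taken over 0–120 min and tested in duplicate. Reactions were quenched with cold acetonitrile plus internal standard and analyzed by LC/MS/MS.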

[23] = test system: Liver microsome; assay: Stability in human liver microsomes assessed as compound remaining at 1 uM incubated for 1 hr in presence of NADPH by LC/MS/MS method; assay type: ADME; procedure, shortened: as §4
[24] = AUC (0 to infinity) in CD1 mouse at 5 mg/kg, po by HPLC coupled to tandem mass spectrometry; assay type: ADME, organism-based; parameters: dose 5 mg/kg, route oral, time infinity; details: in vivo; procedure, shortened: as §3
[25] = Terminal half life in CD1 mouse at 5 mg/kg, iv by HPLC coupled to tandem mass spectrometry; assay type: ADME, organism-based; details: in vivo, read-out: beta t1/2 (converted); procedure, shortened: as §3
[26] = Volume of distribution at steady state in CD1 mouse at 5 mg/kg, iv by HPLC coupled to tandem mass spectrometry; assay type: ADME, organism-based; details: in vivo, read-out: Vdss; procedure, shortened: as §3
[27] = test system: Mus musculus; assay: Oral bioavailability in CD1 mouse at 5 mg/kg by HPLC coupled to tandem mass spectrometry; assay type: ADME, organism-based; details: in vivo; procedure, shortened: as §3

SMILES | survival at 11 mg/kg [1] [%] | survival at 33 mg/kg [2] [%] | survival at 11 mg/kg [3] [%] | survival at 33 mg/kg [4] [%] | survival at 100 mg/kg [5] [%] | survival at 11 mg/kg [6] [%] | survival at 100 mg/kg [7] [%] | survival at 100 mg/kg [8] [%] | survival at 11 mg/kg [9] [%] | survival at 100 mg/kg [10] [%] | survival at 33 mg/kg [11] [%] | survival at 33 mg/kg [12] [%] | survival at 33 mg/kg [13] [%] | survival at 3 mg/kg [14] [%] | IC50 [15] [µM] | survival at 100 mg/kg [16] [%] | clearance [17] [mL/min/kg] | AUC(0-inf) [18] [ng·h/mL] | half-life [19] [min] | Cmax [20] [ng/mL] | further results
O=C(O)c1cnc(Oc2ccc3c(c2)B(O)OC3)cn1 | 100 | 100 | 20 | 40 | 60 | 60 | 100 | 100 | 100 | 0 | 100 | 100 | 80 | 100 | > 100 | 100 | – | – | – | – | –
O=C(O)c1ccc(Oc2ccc3c(c2)B(O)OC3)cn1 | 100 | 100 | – | – | – | 40 | 100 | 100 | 100 | – | 100 | 100 | 60 | 100 | – | 100 | – | – | – | – | –
COC(=O)c1cnc(Oc2ccc3c(c2)B(O)OC3)cn1 | 100 | 100 | 80 | 100 | 100 | 100 | 100 | 100 | 100 | 100 | 100 | 100 | 100 | 100 | 7.59 | 100 | 208 | 400 | 60 | 160 | Tmax [21]: 15 min; Stability [22]: 0%; Stability [23]: 0%; AUC(0-inf) [24]: 100 ng·h/mL; half-life [25]: 18 min; Vd [26]: 0.926 L/kg; F [27]: 23%
NC(=O)c1cnc(Oc2ccc3c(c2)B(O)OC3)cn1 | 100 | 100 | – | – | 0 | 100 | 100 | 100 | 100 | – | 100 | 100 | 100 | 100 | 48.2 | 100 | 37.7 | 2200 | 126 | 1380 | Tmax [21]: 15 min; Stability [22]: 97%; Stability [23]: 87%; AUC(0-inf) [24]: 2290 ng·h/mL; half-life [25]: 24 min; Vd [26]: 0.973 L/kg; F [27]: 99%
